Test [1] addresses T1, Type-1 angiotensin II receptor B (Rattus norvegicus, UniProt P29089).
T1 sequence (P29089 whole entry): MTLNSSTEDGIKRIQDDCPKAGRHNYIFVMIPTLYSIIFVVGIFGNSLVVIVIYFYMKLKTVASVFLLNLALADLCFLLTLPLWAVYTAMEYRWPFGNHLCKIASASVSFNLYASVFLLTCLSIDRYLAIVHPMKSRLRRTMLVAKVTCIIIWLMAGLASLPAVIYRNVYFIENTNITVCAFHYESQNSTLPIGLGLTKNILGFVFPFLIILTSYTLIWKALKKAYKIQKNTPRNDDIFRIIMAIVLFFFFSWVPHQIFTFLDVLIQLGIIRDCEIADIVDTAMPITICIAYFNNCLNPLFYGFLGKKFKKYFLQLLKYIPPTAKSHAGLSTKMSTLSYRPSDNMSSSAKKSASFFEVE
In words: Binding affinity for Angiotensin II receptor, type 1 measured by ability to displace [125I]- A II from its specific binding site in rat liver membrane. The format is cell membranes. The essentials:
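Purified plasma membranes from male Sprague-Dawley rat liver, isolated on a sucrose gradient, 20–30 μg protein per assay. Filtered, then gamma counted. Nonspecific binding with 1 μM unlabeled AII. Triplicates; IC50 and Hill coefficient from Hill plots.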

For another test, the species on record is Oryctolagus cuniculus. Put plainly: Antagonistic activity through inhibition of A II induced contractions on rabbit aortic strips. Type of test: functional. The following applies: Aorta.

The source of these data is ChEMBL document CHEMBL1126879, “A new series of imidazolones: highly specific and potent nonpeptide AT1 angiotensin II receptor antagonists” (J Med Chem, 1993).

One may read the IC50 as the concentration needed to halve the response being measured. Higher therefore signals lower potency.

In the case of `CCCCC1=NC2(CCN(Cc3ccccc3)CC2)C(=O)N1Cc1ccc(-c2ccccc2C(=O)O)cc1`, the IC50 amounted to 110 nM in test [1] and 420 nM in the test filed under Oryctolagus cuniculus.
The corresponding values for `CCCCC1=NC2(CCC2)C(=O)N1Cc1ccc(-c2ccccc2C(=O)O)cc1` are 38 nM and 42 nM.
Taken in the same sequence, the figures for `CCCCC1=NC2(Cc3ccccc3C2)C(=O)N1Cc1ccc(-c2ccccc2C(=O)O)cc1` were 60 nM and 240 nM.
Take `CCCCC1=NC2(CCN(C(=O)C(N)CC(=O)O)CC2)C(=O)N1Cc1ccc(-c2ccccc2C(=O)O)cc1` (stereo not given): the IC50 in test [1] turned out to be 800 nM. This counts as sub-micromolar.
Consider `O=C(O)c1ccccc1-c1ccc(CN2C(=O)C3(CCCC3)N=C2Cc2ccccc2)cc1`, for which the IC50 amounted to 2500 nM in test [1] and 3900 nM in the test listed under Oryctolagus cuniculus.
With `CCCCC1=NC2(CCN(C(C)=O)CC2)C(=O)N1Cc1ccc(-c2ccccc2C(=O)O)cc1`, the figures for the IC50 (in test [1]; in the test filed under Oryctolagus cuniculus) were 18 nM and 130 nM, respectively.
Taken in the same sequence, the figures for `CCCCC1=NC2(CCCCCCCCCC2)C(=O)N1Cc1ccc(-c2ccccc2C(=O)O)cc1` were 350 nM and 350 nM.
The corresponding values for `CCCCC1=NC2(C(=O)N1Cc1ccc(-c3ccccc3C(=O)O)cc1)C1CC3CC(C1)CC2C3` (stereo not given) are 62 nM and 23 nM.
The corresponding values for `CCCCC1=NC(c2ccccc2)(c2ccccc2)C(=O)N1Cc1ccc(-c2ccccc2C(=O)O)cc1` are 3000 nM and 5400 nM.
In the case of `CCCCC1=NC2(CCOCC2)C(=O)N1Cc1ccc(-c2ccccc2C(=O)O)cc1`, the results for the half-inhibitory concentration (IC50) (in test [1]; in the test filed under Oryctolagus cuniculus) were 47 nM and 200 nM, respectively.
Taken in the same sequence, the figures for `CCCCC1=NC2(CCCC2)C(=O)N1Cc1ccc(-c2ccccc2C(=O)OC)cc1` were 1800 nM and over 10000 nM.
Taken in the same sequence, the figures for `CCCCC1=NC2(CCCC2)C(=S)N1Cc1ccc(-c2ccccc2C(=O)O)cc1` were 80 nM and 52 nM.
Taken in the same sequence, the figures for `CCCCC1=NC2(CCCC2)C(=O)N1Cc1ccc(-c2ccccc2C#N)cc1` were 440 nM and over 10000 nM.
For the compound `CCCCC1=NC2(CCCC2)C(=O)N1Cc1ccc(-c2ccccc2-c2nnn[nH]2)cc1` [IRBESARTAN], the IC50 in test [1] worked out at 1.3 nM; in the test listed under Oryctolagus cuniculus, 4 nM.
`CCCCc1nc(Cl)c(CO)n1Cc1ccc(-c2ccccc2-c2nnn[nH]2)cc1` [LOSARTAN] displayed a 50% inhibitory concentration (IC50) in the test filed under Oryctolagus cuniculus of 25 nM.
As to `CNCC(=O)N[C@@H](CCCNC(=N)N)C(=O)N[C@H](C(=O)N[C@@H](Cc1ccc(O)cc1)C(=O)N[C@H](C(=O)N[C@@H](Cc1cnc[nH]1)C(=O)N1CCC[C@H]1C(=O)N[C@@H](C)C(=O)O)C(C)C)C(C)C` [SARALASIN], the results for the IC50 (in test [1]; in the test listed under Oryctolagus cuniculus) were 2.4 nM and 2.3 nM, respectively.
